Assay outcomes (PubChem)
An excerpt weighted towards active compounds, which were near 3.3% of everything screened.
SIAE primary = human SIAE inhibition, primary screen; Q9HAT2; SIAE FP-Rh probe binding, fluorescence polarization; inhibition, % at 9.66 µM; 0.69% of 370,000 active;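 active means inhibition above a cutoff: mean of compounds within the control limits plus 3 SD of those, cut at about 17% in these data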
PRMT1 inh = blocks human protein arginine methyltransferase 1. Q99873. recombinant PRMT1, activity-based probe fluorescence polarization. inhibition, % at 2.79 µM. 1.3% of 370,000 active. AID 652257;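 active means inhibition above about 21% made by adding two undisclosed values, limit read from the data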
Target sequence (Q99873 whole entry, looked up): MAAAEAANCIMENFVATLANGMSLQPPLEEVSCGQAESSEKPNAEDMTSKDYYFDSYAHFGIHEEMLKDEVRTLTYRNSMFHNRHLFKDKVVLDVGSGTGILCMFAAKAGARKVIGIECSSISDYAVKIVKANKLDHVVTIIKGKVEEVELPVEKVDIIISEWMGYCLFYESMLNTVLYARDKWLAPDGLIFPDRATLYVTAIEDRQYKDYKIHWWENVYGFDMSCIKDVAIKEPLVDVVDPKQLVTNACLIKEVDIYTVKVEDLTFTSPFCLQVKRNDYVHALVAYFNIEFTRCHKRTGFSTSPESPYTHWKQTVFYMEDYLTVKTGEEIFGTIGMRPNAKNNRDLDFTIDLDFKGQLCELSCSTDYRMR
ABHD4 inh = ABHD4 (mouse) inhibition, primary FP screen; 0.54% of 370,000 active; purified mABHD4, FP-Rh probe fluorescence polarization; inhibition, % at 8.92 µM;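 active means inhibition exceeding the mean over every tested compound plus 3 SD, cut at about 30% in these data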
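Test system: mABHD4 protein | Buffer or medium: HEPES pH 7.0 buffer, 150 mM NaCl, 0.01% Pluronic F-127 | Probe or stimulus: FP-Rh fluorescent activity-based probe, added after compound pre-incubation | Timing: Pre-incubation 45 min, probe exposure 60 min, at 25 °C | Technique: Fluorescence polarization, excitation 525 nm, emission 598 nm, BODIPY TMR filters | Repeats: Single well per compound (singlicate)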
rCAG binder = r(CAG) repeat RNA binding | AID 651821 | TO-PRO-1 dye displacement fluorescence | 1.3% of 370,000 active | inhibition, % at 3 µM;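 active means inhibition above the plate cutoff, the mean of all test compounds on that plate plus 3 SD, cut at about 35% in these data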;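 further: higher means more dye released from RNA so lower well fluorescence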
HTRA1 inhibitor = inhibitors of human serine peptidase HTRA1; Q92743; recombinant HTRA1, FP-rhodamine activity-based probe, fluorescence polarization; inhibition, % at 5.96 µM; 0.5% of 340,000 active; AID 504803; in the data active means inhibition above about 36%
PRMT1 inh conf = confirmation of human PRMT1 inhibitors. 42% of 3,300 active. shares compounds with PRMT1 inh. recombinant His-PRMT1, activity-based probe fluorescence polarization. inhibition, % at 2.79 µM;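 active means mean inhibition across replicates above the hit cutoff derived for the earlier primary screen, cut at about 22% in these data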
Numbers stand for hits; . = inactive; / = not tested or not shown; ! = not active in a repeat.

SMILES	SIAE primary	PRMT1 inh	ABHD4 inh	rCAG binder	HTRA1 inhibitor	PRMT1 inh conf
CCCC(=O)NC1=C(Cl)C(=O)c2ccccc2C1=O	.	95	.	.	.	94
CSCSC1=C(C#N)C(c2ccccc2Cl)C(C(C)=O)=C(C)N1 (stereo not drawn)	.	26.5	.	.	.	.
C[C@H](O)[C@@H]1C(=O)N2CCc3c([nH]c4c(-c5ccccc5)cccc34)[C@@H]2C[C@@H]1N(C)C(=S)NCCc1ccccc1	.	.	.	.	/	/
O=C(CCC(=O)N1CCOc2ccccc21)N1CCN(c2ccccc2)CC1	.	55	.	.	.	.
CN(C)c1ccc2nc3c(=O)[nH]c(=O)nc-3n(CC(O)C(O)C(O)CO)c2c1 (stereo not drawn)	.	80	.	.	.	55
Cc1ccc(NCCC(=O)c2cccc([N+](=O)[O-])c2)c(C)c1	.	36.7	.	.	.	40.2
CCOc1ccc(NC(=O)CCCOc2cc(=O)n(C)c3ccccc23)cc1	.	.	.	.	.	/
COC(=O)c1ccc(COC(=O)CCNS(=O)(=O)c2ccc(C)c(C)c2)cc1	.	.	.	.	.	/
N#C/C(=C\C1=C(N2CCOCC2)C(=C\c2ccc(Cl)cc2)/CC1)C(=O)Nc1ccccc1F	.	.	.	.	.	/
Cc1cc(O)cc(=O)n1-c1cc(C(F)(F)F)cc(C(F)(F)F)c1	.	.	.	.	/	/
Cc1ccc(O)c(NC(=O)C2=CC(c3ccco3)=NS(=O)(=O)N2C)c1	.	97	.	.	.	.
COc1cc(OC)c(C2CC(=O)N3CN(C)CSC3=C2C#N)cc1OC (stereo not drawn)	.	42.4	.	.	.	77.5
CCC(C)(C)n1nnnc1C(c1ccc2ncccc2c1)N1CCN(c2ccc(O)cc2)CC1 (stereo not drawn)	.	27	.	.	.	.
CC(C)(C)c1ccc(Oc2ccc(NC(=O)c3ccco3)cn2)cc1	.	29	.	.	.	.
COc1ccc(Cn2nnnc2C(C(C)C)N2CCN(c3ccccc3OC)CC2)cc1 (stereo not drawn)	.	.	.	.	.	/
Cc1ccccc1CS(=O)(=O)c1nnc([C@H](CC(C)C)NC(=O)OC(C)(C)C)o1	.	27	.	.	.	.
Cc1ccc(CNC(=S)NC2CCCCC2)cc1	.	.	.	.	.	/
COc1ccc(CCNC(=O)c2ccc(-c3cccc([N+](=O)[O-])c3)o2)cc1OC	.	.	.	.	.	/
CC(C)N(C(=O)[C@H]1C[C@H](CC(=O)NCCc2ccccn2)C(=O)N2CCc3c([nH]c4cc(-c5ccco5)ccc34)[C@]12C)C(C)C	.	39.7	.	.	.	.
COc1ccccc1NS(=O)(=O)c1cc(NC(=O)C2CCC2)ccc1N1CCCCC1	.	36.1	.	.	.	.
Cc1ccc(NC(=O)CN2CCN(c3nc(-c4ccccc4)cs3)CC2)cc1C	.	.	.	.	/	/
CCCCOc1ccc(S(=O)(=O)NC(=O)C2(C)CCN2C(=O)c2cccc(F)c2)cc1 (stereo not drawn)	.	.	.	.	/	/
Cc1nn(C)c(-c2n[nH]c(=S)n2Cc2ccco2)c1Cl	.	28	.	.	.	.
CC(=O)Nc1cccc(NC(=O)c2cccc(-c3ccc(O)cc3)c2)c1	.	.	.	.	.	/
O=C(Nc1cccc(Cl)c1)c1ccc2ncsc2c1	.	32	.	.	.	.
SMILES	SIAE primary	PRMT1 inh	ABHD4 inh	rCAG binder	HTRA1 inhibitor	PRMT1 inh conf
COc1ccc(S(=O)(=O)N2CCOCC2)cc1C(=O)N(C)CCOc1ccc(Cl)cc1	.	.	.	.	.	/
Cc1ccc(-c2cccc3[nH]cc(C)c23)s1	.	.	.	.	/	/
CC(=O)Oc1ccc(N2C(=O)C3C4C=CC(O4)C3C2=O)cc1 (stereo not drawn)	.	95	.	.	.	27
Nc1nc2ccc(Cl)cc2cc1C(=O)NCc1ccccc1Br	.	.	.	.	/	/
O=c1c2ccccc2nnn1CSc1nc2ccccc2c(=O)n1CCCO	.	25	.	.	.	.
Cc1nn(-c2ccccc2)c(C)c1/C=N/NC(=O)c1[nH][nH]c(=O)c1C	.	.	.	.	/	/
O=C(COC(=O)c1cnccn1)NCc1ccccc1Cl	.	.	.	.	.	/
Cc1ccc2c(CC(=O)N(C)c3c(N)n(Cc4ccccc4)c(=O)[nH]c3=O)coc2c1	.	94.1	.	.	.	.
CSC1=N/C(=C\c2ccc(C)s2)C(=O)S1	.	.	.	.	.	/
COC(=O)N/N=C/c1cn(Cc2ccc(F)cc2)c2ccccc12	.	.	.	.	.	/
Cc1ccc(/C=C/C(=O)N2CC(C)CC(C)C2)o1 (stereo not drawn)	.	40.2	.	.	.	.
C[C@@H]1COc2cccc(F)c2S(=O)(=O)N1C	.	.	.	.	/	/
CCCc1cc(=O)oc2c(C)c(OCC(=O)N3CCC[C@@H]3C(=O)O)ccc12	.	.	.	.	.	/
O=C(O)c1ccc(-c2ccco2)n1Cc1ccccc1	.	29	.	.	.	.
COc1ccc(NC(=O)/C=C/c2ccc(C)o2)cc1S(=O)(=O)N1CCOCC1	.	45	.	.	.	30
O=[N+]([O-])c1ccc(-c2csc3[n+]2CCS3)cc1	.	46.9	.	.	.	.
C[C@@H]1CN(c2ccc(N3CCNC[C@H]3C)cc2C#N)CCN1Cc1ccccc1	.	.	.	.	/	/
COC(=O)c1nc(NNC(=O)c2ccccc2)sc1-c1ccccc1	.	43	.	.	.	.
CC1=Nc2ccccc2N=C(NC(=O)CN2CCN(c3ccc(F)cc3)CC2)C1c1ccccc1 (stereo not drawn)	.	.	.	.	/	/
O=C(CNC(=O)c1ccccc1)Sc1ccccc1	.	49	.	.	.	76
COc1ccc2c(c1)CN1CN(C3CCCC3)S(=O)(=O)CC21 (stereo not drawn)	.	.	.	.	/	/
CC(=O)Nc1ccc(SCC(=O)Nc2ccc3c(c2)OCCO3)cc1	.	57.6	.	.	.	53.6
CCn1c(SCC(=O)O)nnc1-c1cc2c(C)nn(-c3ccccc3)c2s1	.	.	.	.	.	/
COc1ccc(N2C(=O)CS(=O)C(c3ccccc3)C2=O)cc1 (stereo not drawn)	.	95.0	.	.	.	97.2
Cc1cccc2cc(C(c3nnnn3Cc3ccccc3)N3CCCc4ccccc43)c(=O)[nH]c12 (stereo not drawn)	.	25.9	.	.	.	.
COc1cccc(/C=N/n2c(-c3cccs3)n[nH]c2=S)c1	.	28	.	.	.	.
Cc1cnc(NC(=O)CSc2nnc(COc3c(C)cccc3C)o2)s1	.	38	.	.	.	.
Cc1cc(N/N=C/c2c[nH]c3ccccc23)c2ccccc2n1	.	.	.	.	.	/
CC(C)C(c1nnnn1Cc1ccc(F)cc1)N1CCN(c2ccc(O)cc2)CC1 (stereo not drawn)	.	28	.	.	/	.
O=C(O)CCCCCn1c(SCC(=O)N2CCCC2)nc2ccsc2c1=O	.	.	.	.	.	/
